The values below come from ChEMBL document CHEMBL1135761, “Discovery of further pyrrolidine trans-lactams as inhibitors of human neutrophil elastase (HNE) with potential as development candidates and the crystal structure of HNE complexed with an inhibitor (GW475151)” (J Med Chem, 2002).

SMILES strings stand for the structures. A value given as a limit tells only on which side of the number the result lay.

Tested on in one data set: not listed separately
The data set is described as follows: pharmacokinetic parameter volume of distribution (Vd) was reported in dog after intravenous administration. The format is ADME, organism-based, Canis lupus familiaris. The conditions noted are these: in vivo, read-out: Vd area.
Broadly, the Vd is a proportionality between amount in the body and measured concentration, not a real space. As to `CC(C)[C@@H]1C(=O)N(S(C)(=O)=O)[C@@H]2CCN(C(=O)c3cnc(CNC4CC4)cn3)[C@H]21.Cl`, the Vd turned out to be 1.9 L/kg.

Tested on in a further data set: not listed separately
The data set is described as follows: Oral bioavailability in dog. The format is ADME, organism-based, Canis lupus familiaris. Particulars: in vivo.
On to `CC(C)[C@@H]1C(=O)N(S(C)(=O)=O)[C@@H]2CCN(C(=O)c3cnc(CNC4CC4)cn3)[C@H]21.Cl`, for which the bioavailability is 120%.

Tested on in the next data set: not listed separately
Briefly: Oral bioavailability in rat. Format: ADME, organism-based. The conditions noted are these: in vivo. The method in brief: (§1)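 Rats were dosed with the hydrochloride salt at 2 mg/kg intravenously and orally. Plasma pharmacokinetic parameters were derived from each route, and F was taken from the oral versus intravenous exposure. Some rat data were normalized from a 2.4 to a 2 mg/kg dose.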
`CC(C)[C@@H]1C(=O)N(S(C)(=O)=O)[C@@H]2CCN(C(=O)c3cnc(CNC4CC4)cn3)[C@H]21.Cl`: the bioavailability stood at 43%.

Tested on in another data set: not listed separately
The data set is described as follows: Pharmacokinetic parameter Tmax was reported in dog after oral administration. The format is ADME, organism-based, Canis lupus familiaris. Particulars: in vivo.
The Tmax is the time from dosing to the highest level. For the molecule `CC(C)[C@@H]1C(=O)N(S(C)(=O)=O)[C@@H]2CCN(C(=O)c3cnc(CNC4CC4)cn3)[C@H]21.Cl`, the Tmax worked out at 15 min.

Tested on in another data set: not listed separately
The data set is described as follows: pharmacokinetic parameter volume of distribution (Vd) was reported in rat after intravenous administration. The format is ADME, organism-based. Particulars: in vivo, read-out: Vd area. The procedure, abridged: as §1
As to `CC(C)[C@@H]1C(=O)N(S(C)(=O)=O)[C@@H]2CCN(C(=O)c3cnc(CNC4CC4)cn3)[C@H]21.Cl`, the Vd came to 5 L/kg.

In another data set the test system is Canis familiaris. The data set is described as follows: pharmacokinetic parameter area under the curve (AUC) was reported in dog after intravenous administration. Particulars: in vivo. The format is ADME, organism-based, Canis lupus familiaris.
What is called AUC is concentration integrated over time. High values mean more exposure, low ones less exposure. For the molecule `CC(C)[C@@H]1C(=O)N(S(C)(=O)=O)[C@@H]2CCN(C(=O)c3cnc(CNC4CC4)cn3)[C@H]21.Cl`, the AUC was 220 ng·h/mL.

Another data set relates to Canis familiaris. The data set is described as follows: pharmacokinetic parameter area under the curve (AUC) was reported in dog after oral administration. The format is ADME, organism-based, Canis lupus familiaris. The conditions noted are these: in vivo.
Molecule `CC(C)[C@@H]1C(=O)N(S(C)(=O)=O)[C@@H]2CCN(C(=O)c3cnc(CNC4CC4)cn3)[C@H]21.Cl` came in with an area under the curve (AUC) of 147 ng·h/mL.

The subject of another data set is Rattus norvegicus. The data set is described as follows: pharmacokinetic parameter area under the curve (AUC) was reported in rat after intravenous administration. Particulars: in vivo. The format is ADME, organism-based. The procedure, abridged: as §1
As for `CC(C)[C@@H]1C(=O)N(S(C)(=O)=O)[C@@H]2CCN(C(=O)c3cnc(CNC4CC4)cn3)[C@H]21.Cl`, the AUC was 148 ng·h/mL.

The test system of a further data set is Rattus norvegicus. The data set is described as follows: pharmacokinetic parameter area under the curve (AUC) was reported in rat after oral administration. The format is ADME, organism-based. The conditions noted are these: in vivo. The procedure, abridged:
as §1
`CC(C)[C@@H]1C(=O)N(S(C)(=O)=O)[C@@H]2CCN(C(=O)c3cnc(CNC4CC4)cn3)[C@H]21.Cl` registered an AUC of 64 ng·h/mL.

Tested on in another data set: not listed separately
The data set is described as follows: half life was reported in dog after intravenous administration. Format: ADME, organism-based, Canis lupus familiaris. Particulars: in vivo.
What is called half-life is how long it takes for the measured level to halve. The molecule `CC(C)[C@@H]1C(=O)N(S(C)(=O)=O)[C@@H]2CCN(C(=O)c3cnc(CNC4CC4)cn3)[C@H]21.Cl` gave a half-life of 24 min.

Tested on in the next data set: not listed separately
The data set is described as follows: half life was reported in dog after oral administration. Format: ADME, organism-based, Canis lupus familiaris. The conditions noted are these: in vivo.
With `CC(C)[C@@H]1C(=O)N(S(C)(=O)=O)[C@@H]2CCN(C(=O)c3cnc(CNC4CC4)cn3)[C@H]21.Cl`, the half-life was 24 min.

Tested on in the next data set: not listed separately
The data set is described as follows: half life was reported in rat after intravenous administration. The format is ADME, organism-based. Particulars: in vivo. The method in brief:
as §1
In turn, `CC(C)[C@@H]1C(=O)N(S(C)(=O)=O)[C@@H]2CCN(C(=O)c3cnc(CNC4CC4)cn3)[C@H]21.Cl` showed a half-life of 18 min.

Tested on in another data set: not listed separately
Briefly: half life was reported in rat after oral administration. Format: ADME, organism-based. Particulars: in vivo. The procedure, abridged:
as §1
`CC(C)[C@@H]1C(=O)N(S(C)(=O)=O)[C@@H]2CCN(C(=O)c3cnc(CNC4CC4)cn3)[C@H]21.Cl` showed a half-life of 24 min.

Tested on in the next data set: not listed separately
The data set is described as follows: Pharmacokinetic parameter Cmax was reported after in dog oral administration. The conditions noted are these: in vivo. Details: route oral. The format is ADME, organism-based, Canis lupus familiaris.
As usually defined, the Cmax is the highest concentration seen after dosing. Turning to `CC(C)[C@@H]1C(=O)N(S(C)(=O)=O)[C@@H]2CCN(C(=O)c3cnc(CNC4CC4)cn3)[C@H]21.Cl`, the Cmax worked out at 205 ng/mL.

Tested on in another data set: not listed separately
Briefly: Pharmacokinetic parameter Cmax was reported after in rat oral administration. Format: ADME, organism-based. Also on record: route oral. The conditions noted are these: in vivo. The method in brief:
as §1
The molecule `CC(C)[C@@H]1C(=O)N(S(C)(=O)=O)[C@@H]2CCN(C(=O)c3cnc(CNC4CC4)cn3)[C@H]21.Cl` came in with a Cmax of 135 ng/mL.

Tested on in a further data set: not listed separately
Briefly: Pharmacokinetic parameter Tmax was reported in rat after oral administration. Format: ADME, organism-based. Particulars: in vivo. The method in brief:
as §1
Consider `CC(C)[C@@H]1C(=O)N(S(C)(=O)=O)[C@@H]2CCN(C(=O)c3cnc(CNC4CC4)cn3)[C@H]21.Cl`, for which the Tmax was determined as 15 min.

The target of another data set is T1, Cathepsin G (Homo sapiens, UniProt P08311).
T1 sequence (P08311 whole entry): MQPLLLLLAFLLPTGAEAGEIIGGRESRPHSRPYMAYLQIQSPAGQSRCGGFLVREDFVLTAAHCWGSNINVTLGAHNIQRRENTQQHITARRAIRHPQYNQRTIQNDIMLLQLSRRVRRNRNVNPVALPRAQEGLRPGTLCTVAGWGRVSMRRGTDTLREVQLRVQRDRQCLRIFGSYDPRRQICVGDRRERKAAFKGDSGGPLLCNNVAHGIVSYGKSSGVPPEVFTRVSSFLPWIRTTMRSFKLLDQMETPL
The data set is described as follows: The compound was evaluated for its inhibitory activity against cathepsin G using selectivity assay.
Conditions: not given
By IC50 is commonly meant the concentration at which inhibition is half-maximal. A high value points to weaker potency in that assay. In the case of `CC(C)[C@@H]1C(=O)N(S(C)(=O)=O)[C@@H]2CCN(C(=O)c3cnc(CNC4CC4)cn3)[C@H]21.Cl`, the IC50 was above 100 µM.

The next data set concerns the target Chymotrypsinogen A (Bos taurus, UniProt P00766). The data set is described as follows: The compound was evaluated for its inhibitory activity against Chymotrypsinogen using selectivity assay.
Conditions: not given
The procedure, abridged: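 Selectivity counter-screen against chymotrypsin, run essentially per an earlier published protocol; inhibitor preincubated with enzyme for 15 min before activity read-out.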
In turn, `CC(C)[C@@H]1C(=O)N(S(C)(=O)=O)[C@@H]2CCN(C(=O)c3cnc(CNC4CC4)cn3)[C@H]21.Cl` registered an IC50 of 0.54 µM. This lies in the sub-micromolar range.

The next data set deals with Serine protease 1 (Homo sapiens, UniProt P07477). The data set is described as follows: The compound was evaluated for its inhibitory activity against trypsin using selectivity assay.
Serine protease 1, sequence (P07477 whole entry): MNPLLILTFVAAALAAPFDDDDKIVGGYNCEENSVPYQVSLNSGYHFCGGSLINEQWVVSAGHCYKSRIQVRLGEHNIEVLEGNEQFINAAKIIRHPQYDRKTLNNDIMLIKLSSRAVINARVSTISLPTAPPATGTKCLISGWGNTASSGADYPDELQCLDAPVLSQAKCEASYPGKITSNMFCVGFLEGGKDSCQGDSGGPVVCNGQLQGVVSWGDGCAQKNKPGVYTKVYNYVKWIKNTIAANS
Conditions: not given
`CC(C)[C@@H]1C(=O)N(S(C)(=O)=O)[C@@H]2CCN(C(=O)c3cnc(CNC4CC4)cn3)[C@H]21.Cl`: the IC50 was above 100 µM.

Tested on in another data set: not listed separately
The data set is described as follows: Pharmacokinetic parameter Tmax was reported in rat after intravenous administration. The format is ADME, organism-based. Particulars: in vivo. The method in brief: as §1
Take `CC(C)[C@@H]1C(=O)N(S(C)(=O)=O)[C@@H]2CCN(C(=O)c3cnc(CNC4CC4)cn3)[C@H]21.Cl`: the Tmax was 1.8 min.

A further data set concerns the target T2, Neutrophil elastase (Homo sapiens) (UniProt P08246).
T2 sequence (whole entry): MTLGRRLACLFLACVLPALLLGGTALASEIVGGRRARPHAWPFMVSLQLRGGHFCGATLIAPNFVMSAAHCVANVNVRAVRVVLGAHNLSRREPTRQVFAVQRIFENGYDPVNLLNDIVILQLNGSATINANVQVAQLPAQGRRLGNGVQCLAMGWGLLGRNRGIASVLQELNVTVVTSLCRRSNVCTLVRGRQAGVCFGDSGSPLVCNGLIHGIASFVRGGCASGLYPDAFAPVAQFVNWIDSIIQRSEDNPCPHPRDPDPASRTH
Particulars: Canis lupus familiaris; 2 mg/kg.
The term inhibition denotes the percentage by which the read-out fell short of the control. In turn, `CC(C)[C@@H]1C(=O)N(S(C)(=O)=O)[C@@H]2CCN(C(=O)c3cnc(CNC4CC4)cn3)[C@H]21.Cl` showed an inhibition of 92%.

Another data set deals with T2, Neutrophil elastase (Homo sapiens). Particulars: Canis lupus familiaris; Blood; 2 mg/kg.
In the case of `CC(C)[C@@H]1C(=O)N(S(C)(=O)=O)[C@@H]2CCN(C(=O)c3cnc(CNC4CC4)cn3)[C@H]21.Cl`, the inhibition was 99%.

The target is the same in the next data set.
Conditions: not given
In turn, `CC(C)[C@@H]1C(=O)N(S(C)(=O)=O)[C@@H]2CCN(C(=O)c3cnc(CNC4CC4)cn3)[C@H]21.Cl` gave a k on of 252000 M⁻¹ s⁻¹.
